Source: PubChem BioAssay
RGS4 inh: human RGS4 inhibition; P49798; HEK293 M3R/RGS4 inducible, Fluo-4 calcium flux; stronger effect = higher value; triggered by carbachol at its EC20; B-score at 10 µM; 0.45% of 310,000 active; AID 463165;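 active means B-score, a plate-corrected calcium signal, over three deviations above library mean, with baseline fluorescence within five deviations of library mean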;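 further: RGS4 expression induced by doxycycline in cells with stable M3 receptor; B-score is computed from the integrated fluorescence ratio over baseline after carbachol; higher B-score means a larger calcium signal and so more RGS4 inhibition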
Target sequence (P49798 whole entry, looked up): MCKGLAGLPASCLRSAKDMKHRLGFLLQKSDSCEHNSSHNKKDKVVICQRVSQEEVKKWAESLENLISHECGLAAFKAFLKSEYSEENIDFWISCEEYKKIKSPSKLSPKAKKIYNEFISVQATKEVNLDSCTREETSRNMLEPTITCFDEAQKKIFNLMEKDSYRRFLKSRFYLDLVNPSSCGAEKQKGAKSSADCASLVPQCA
MrgX1 antagonist: antagonists of human MrgX1 receptor; Q96LB2; MRGX1-HEK293 calcium flux, Fluo-4, BAM8-22 antagonism; stronger effect = lower value; B-score at 10 µM; 1.3% of 310,000 active;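 active means calcium-response B-score plate-corrected more than 3 library SD below zero, starting fluorescence within 5 deviations, no agonist response on first addition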;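 further: peak minus trough fluorescence over baseline after final BAM8-22 challenge near maximal dose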
Target sequence (Q96LB2 whole entry, looked up): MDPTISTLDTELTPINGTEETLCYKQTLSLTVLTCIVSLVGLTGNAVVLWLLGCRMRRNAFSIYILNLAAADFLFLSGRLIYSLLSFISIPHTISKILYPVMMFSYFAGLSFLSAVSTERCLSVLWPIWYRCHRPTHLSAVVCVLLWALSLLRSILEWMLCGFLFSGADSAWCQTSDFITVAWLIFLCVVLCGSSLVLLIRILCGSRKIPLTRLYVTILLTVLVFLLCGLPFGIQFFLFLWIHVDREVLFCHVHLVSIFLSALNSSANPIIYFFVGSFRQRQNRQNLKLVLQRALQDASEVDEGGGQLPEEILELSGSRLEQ
MrgX1 PAM: allosterically activates human MrgX1 receptor signaling; MrgX1-HEK293, Fluo-4 calcium flux, FDSS; stronger effect = higher value; B-score at 10 µM; 0.63% of 310,000 active;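 active means plate-corrected calcium response at least 3 library SD above typical, normal starting fluorescence, not activating the receptor alone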;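 further: compound read alongside a low EC10 to EC30 dose of BAM8-22 agonist; peak minus trough fluorescence over baseline measured at the second addition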
RGS4 act: potentiators or activators of RGS4 | HEK293 M3R/inducible RGS4, carbachol calcium flux Fluo4; stronger effect = lower value | B-score at 10 µM | 0.92% of 310,000 active;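 active means B-score of the integrated calcium signal more than 4 SD below the library mean, with starting fluorescence not abnormally high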;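 further: negative B-score means reduced calcium response which marks RGS4 activation or potentiation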
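Test system: HEK293 cells with stable M3R and inducible RGS4; also added: carbachol at ECmax as muscarinic agonist stimulus; schedule: dye loading 30 min 37 °C, buffer rest 30 min RT; technique: kinetic calcium fluorescence imaging with Fluo4-AM dye, 2 µM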
MrgX1 ag: agonists of human MrgX1 receptor. AID 588627. B-score at 10 µM. MrgX1-HEK293 cells, Fluo-4 calcium fluorescence, agonist mode; stronger effect = higher value. 0.44% of 310,000 active;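 active means calcium response B-score plate-corrected fluorescence ratio at least 3 library SD, with starting fluorescence B-score inside 5 SD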
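System – MrgX1-expressing HEK293 cells · Incubation – cells plated overnight, dye loaded 0.5 h 37 °C, 0.5 h room temperature · Technique – kinetic Fluo-4 NW fluorescence of intracellular calcium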
RGS4 activ val: RGS4 activation, validation assay | 89% of 1,100 active | AID 602282 | shares compounds with RGS4 act | HEK293 M3R/RGS4 inducible, carbachol calcium flux Fluo4 | inhibition, % at 10 µM;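 active means inhibition above 3 SD of the buffer control wells, cut at about 41% in these data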;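 further: signal is the integrated peak-minus-minimum Fluo4 fluorescence over baseline ratio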
M3R Ca counter: counter-screen for RGS4 activators: effect in non-induced cells; shares compounds with RGS4 act; HEK293 M3R non-induced RGS4, Fluo4 calcium flux; after carbachol challenge at its EC90; AID 602283; inhibition, % at 10 µM; 82% of 1,100 active;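 active means inhibition exceeding 3 SD of buffer-only control wells, cut at about 26% in these data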;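 further: percent drop in integrated peak-minus-baseline over baseline Fluo4 ratio after carbachol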
* marks the source's active call; other numbers are inactive results; i = inactive; / = no result given. A selection: hits, their analogues and other compounds. The true share with any hit is near 3.5%.

SMILES | RGS4 inh | MrgX1 antagonist | MrgX1 PAM | RGS4 act | MrgX1 ag | RGS4 activ val | M3R Ca counter
O=C(OCC(=O)N1CCc2ccccc21)c1c2c(nc3ccccc13)CCCC2 | i | i | i | -9.06* | i | 80.5* | 83.8*
CCOC(=O)C1CCN(S(=O)(=O)c2ccc3c4c2CC(=O)N4CC(C)S3)CC1 (stereo unspecified) | i | i | i | i | i | / | /
CCOC(=O)c1c(C)n(C)c2ccc(O)c(CN3CCN(C)CC3)c12 | i | i | i | i | i | / | /
CN(Cc1ccon1)C(=O)C1CCC(=O)N(CCc2ccc(Cl)cc2)C1 (stereo unspecified) | i | / | / | i | / | / | /
CC(=O)N[C@@H](Cc1ccc(O)cc1)CN1C(N)=NC[C@@H]1CC(C)C | i | i | i | i | i | / | /
O=C(c1ccc2c(c1)OCO2)C1CCCN(Cc2ccccc2OC(F)F)C1 (stereo unspecified) | i | i | i | -7.7* | i | 72.5* | 29.8*
CCOC(=O)c1c(-c2ccccc2)oc2ccc(O)c(CN3CCN(C)CC3)c12 | i | i | i | -8.12* | i | 69.0* | 49.3*
N=C1SCC(=O)N1c1ccc(Cl)cc1 | i | i | i | i | i | / | /
Cc1cc(C2=NNC(=NC3CC3)SC2)c(C)n1Cc1ccco1 | / | i | i | / | i | / | /
CCOC(=O)[C@@H]1[C@H]2COc3cc(OC)ccc3[C@@H]2N2C(=O)N(c3ccc(C)cc3)C(=O)[C@]12C | i | i | i | i | i | / | /
Cc1nnc2ccc(-c3ccc(NS(=O)(=O)c4ccccc4F)cc3)nn12 | i | i | i | i | i | / | /
CCOC(=O)C1=C(Cc2ccc(Cl)cc2)C(=O)c2ccccc2C1=O | i | -4.55* | i | -9.35* | i | 86.5* | 30.3*
NS(=O)(=O)c1ccc(N2N=C(c3ccccc3)CC2c2cccc(F)c2)cc1 (stereo unspecified) | i | i | i | i | i | / | /
COCCn1cnc2c1c(=O)n(Cc1ccc(C#N)cc1)c(=O)n2Cc1ccccc1 | i | i | i | i | i | / | /
COCc1ccc(CN2CCC(C(=O)Nc3cccc(-c4cscn4)c3)CC2)o1 | i | i | i | i | i | / | /
COc1ccc(NC(=O)CC(C)CC(=O)NCc2ccc(F)cc2)c(OC)c1 (stereo unspecified) | i | i | i | i | i | / | /
CCN(CC)CCCNC(=O)c1cc2c(Cl)nc3ccccc3c2s1 | i | i | i | -7.7* | i | 68.0* | 83.8*
Cc1cccc(N2CCN(C(=O)c3ccccc3OCc3c(C)noc3C)CC2)c1C | i | i | i | i | i | / | /
CCCN1CCN(CCCNC(=O)c2ccc3c(Cl)c4c(nc3c2)CCCC4)CC1 | i | i | i | -8.12* | i | 93.5* | 62.3*
CC1CCCN(C(=O)Cn2nnc(-c3ccc(S(C)(=O)=O)cc3)n2)C1 (stereo unspecified) | i | i | i | i | i | / | /
CCN(CC)CC#CCC(O)(c1ccccc1)C1CCCCC1 (stereo unspecified) | i | i | i | -10.5* | i | 91.0* | 90.3*
OC(C#CCN1CCCC1)(c1ccccc1)c1ccccc1 | i | i | i | -7.64* | i | 93.5* | 91.3*
COc1ccccc1CN(C)C(=O)CN1C(=O)c2ccccc2C1=O | i | i | i | i | i | / | /
COc1cc(CN2CCN(C(c3ccccc3)c3ccccc3)CC2)cc(OC)c1OC | i | i | i | -8.93* | i | 86.0* | 30.3*
C=CCN1C(=O)c2ccc(C(=O)N3CCN(S(=O)(=O)c4cccc(F)c4)CC3)cc2C1=O | i | i | i | i | i | / | /
SMILES | RGS4 inh | MrgX1 antagonist | MrgX1 PAM | RGS4 act | MrgX1 ag | RGS4 activ val | M3R Ca counter
CCNC(=S)N(CCc1c(C)[nH]c2ccc(C)cc12)Cc1cccs1 | i | i | i | i | i | / | /
O=C1CSC2(C(=O)N3CCCc4cccc2c43)N1c1cccc(C(F)(F)F)c1 (stereo unspecified) | i | i | i | -8.21* | i | 90.5* | 76.3*
C=CCn1c(=NC(=O)c2cccc(N3C(=O)CCC3=O)c2)sc2cccc(OC)c21 | i | i | i | -10.2* | i | 92.0* | 72.8*
O=C(NCCc1ccc(F)cc1)C(=O)NCC1CCCN1S(=O)(=O)c1ccccc1 (stereo unspecified) | i | i | i | -9.26* | i | 89.5* | 68.3*
CCNc1nc(NC(C)(C)C)nc(N2CCCCC2)n1 | i | i | i | -7.9* | i | 93.5* | 92.8*
COc1ccc(C2(CNC(=O)Cc3ccccc3)CCCC2)cc1OC | i | i | i | -7.97* | i | 0.0 | 0.0
O=S(=O)(c1cccs1)N1CCN(c2ccccc2)CC1 | i | i | i | i | i | / | /
C/C(N)=C(/C#N)C(=O)CSc1nc2scc(-c3ccccc3)c2c(=O)n1C | i | i | i | i | i | / | /
Cc1ccc(S(=O)(=O)c2nnn3c2nc(NCCCN2CCCC2=O)c2ccccc23)cc1C | i | i | i | i | i | / | /
CCCCCCOc1ccc(-c2ccc(C#N)cn2)cc1 | i | i | i | -7.93* | i | 71.0* | 83.8*
O=C(c1ccco1)N1CCN(c2nc(C3CC3)nc3sc4c(c23)CCCC4)CC1 | i | i | i | -8.52* | i | 87.0* | 45.3*
N#Cc1c(N2CCN(C(=O)c3ccccc3)CC2)nc(-c2ccccc2)c2c1CCCC2 | i | i | i | -7.87* | i | 90.5* | 53.8*
Cc1ccccc1N1CCN(C2CCCN(C(=O)c3cn4cccc(C)c4n3)C2)CC1 (stereo unspecified) | i | / | / | -9.66* | / | 50.5* | 0.0
S=C(NCC1CCCCC1)Nc1ccc(Oc2ccccc2)cc1 | i | i | i | -7.61* | i | 93.0* | 59.8*
Cc1cccc(N2CCN(C(=O)c3nn(C)c4c3CS(=O)(=O)c3ccccc3-4)CC2C)c1 (stereo unspecified) | i | i | i | i | i | / | /
CN(c1ccccc1)S(=O)(=O)c1cccc(C(=O)NCCc2c[nH]c3ccccc23)c1 | i | i | i | -9.16* | i | 74.0* | 47.8*
CCN(CC)CCSc1nnc2c3cc(C)ccc3n(Cc3ccccc3)c2n1 | i | i | i | -10.8* | i | 93.0* | 85.3*
OC(CN1CCN(C(c2ccccc2)c2ccccc2)CC1)c1ccc(Br)cc1 (stereo unspecified) | i | i | i | -13.2* | i | 92.5* | 78.8*
